Results reported in ChEMBL document CHEMBL1149868, “Synthesis and in vitro anti-leishmanial activity of 1-[5-(5-nitrofuran-2-yl)-1,3,4-thiadiazol-2-yl]- and 1-[5-(5-nitrothiophen-2-yl)-1,3,4-thiadiazol-2-yl]-4-aroylpiperazines” (Bioorg Med Chem, 2008).
The source made the active and inactive calls. The rule behind the calls is not given here.

Legend:
[1] = Cytotoxicity against mouse macrophages assessed as cell death at 24.69 uM after 24 hrs by MTT colorimetric assay; format: cell-based; details: macrophage
[2] = Partition coefficient, log p of the compound; format: physicochemical; details: octanol/water
Leishmania major [3] = assay: Antileishmanial activity against Leishmania major MRHO/IR/75/ER promastigotes by MTT assay; format: functional, organism-based
Procedure, shortened: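 L. major MRHO/IR/75/ER promastigotes from early log phase, 2×10^6/mL, in phenol red free RPMI 1640 with 10% FBS, 2 mM glutamine, pH ~7.2 and antibiotics. Exposed to serial drug dilutions for 24 h at 25 °C. MTT (0.5 mg/mL) added for 4 h at 37 °C, pellet dissolved in DMSO, A492 read. Two or more independent experiments in triplicate; IC50 by linear regression, means ± SD.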

[4] = Cytotoxicity against mouse macrophages assessed as cell death at >50 uM after 24 hrs by MTT colorimetric assay; format: cell-based; details: macrophage
Leishmania major [5] = assay: Antileishmanial activity against Leishmania major amastigotes in mouse macrophages assessed as decrease in infectivity index after 24 hrs; format: functional, organism-based
Leishmania major [6] = assay: Antileishmanial activity against Leishmania major amastigotes assessed as decrease in infectivity in mouse macrophages after 24 hrs; format: functional, organism-based
[7] = Cytotoxicity against mouse macrophages assessed as cell death at 13.11 uM after 24 hrs by MTT colorimetric assay; format: cell-based; details: macrophage
Leishmania major [8] = assay: Antileishmanial activity against Leishmania major MRHO/IR/75/ER amastigotes by Giemsa staining
[9] = Cytotoxicity against mouse macrophages assessed as cell death at 13.19 uM after 24 hrs by MTT colorimetric assay; format: cell-based; details: macrophage
[10] = Cytotoxicity against mouse macrophages assessed as cell death at 10.73 uM after 24 hrs by MTT colorimetric assay; format: cell-based; details: macrophage
[11] = Cytotoxicity against mouse macrophages assessed as cell death at 11.69 uM after 24 hrs by MTT colorimetric assay; format: cell-based; details: macrophage
[12] = Cytotoxicity against mouse macrophages assessed as cell death at 19.18 uM after 24 hrs by MTT colorimetric assay; format: cell-based; details: macrophage
[13] = Cytotoxicity against mouse macrophages assessed as cell death at 30 uM after 24 hrs by MTT colorimetric assay; format: cell-based; details: macrophage
Procedure, shortened: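 Mouse peritoneal macrophages were seeded at 2×10^5 cells/well and allowed to adhere. Medium was then replaced with compound-containing medium and cells were incubated 24 h at 37 °C in humidified 5% CO2. Controls received medium plus DMSO. Viability was read by MTT. % cell death = (control viability − treated viability)/control viability. Values are means ± SD.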

[14] = Cytotoxicity against mouse macrophages assessed as cell death at 24.11 uM after 24 hrs by MTT colorimetric assay; format: cell-based; details: macrophage
[15] = Cytotoxicity against mouse macrophages assessed as cell death at 34.44 uM after 24 hrs by MTT colorimetric assay; format: cell-based; details: macrophage
[16] = Cytotoxicity against mouse macrophages assessed as cell death at 25 uM after 24 hrs by MTT colorimetric assay; format: cell-based; details: macrophage
[17] = Cytotoxicity against mouse macrophages assessed as cell death at 23.78 uM after 24 hrs by MTT colorimetric assay; format: cell-based; details: macrophage
[18] = Cytotoxicity against mouse macrophages assessed as cell death at 26.22 uM after 24 hrs by MTT colorimetric assay; format: cell-based; details: macrophage
[19] = Cytotoxicity against mouse macrophages assessed as cell death at 11.75 uM after 24 hrs by MTT colorimetric assay; format: cell-based; details: macrophage
[20] = Cytotoxicity against mouse macrophages assessed as cell death at 28.26 uM after 24 hrs by MTT colorimetric assay; format: cell-based; details: macrophage

Molecule	logP [2]	IC50 (Leishmania major [3])	Activity (Leishmania major [5])	Activity (Leishmania major [6])	Activity (Leishmania major [8])	further results
O=C(c1ccc(Br)s1)N1CCN(c2nnc(-c3ccc([N+](=O)[O-])s3)s2)CC1	2.57	24.7 µM	–	–	–	Activity [1]: 9.2%
O=C(c1cccc(Cl)c1)N1CCN(c2nnc(-c3ccc([N+](=O)[O-])s3)s2)CC1	2.29	> 50 µM	–	–	–	Activity [4]: 5.5%
O=C(c1ccc(Br)s1)N1CCN(c2nnc(-c3ccc([N+](=O)[O-])o3)s2)CC1	2.22	13.1 µM	Active	Active	Active	Activity [7]: 7.7%
O=C(c1cccc(Cl)c1)N1CCN(c2nnc(-c3ccc([N+](=O)[O-])o3)s2)CC1	1.95	13.2 µM	Active	Active	Active	Activity [9]: 9.7%
O=C(c1ccccc1Cl)N1CCN(c2nnc(-c3ccc([N+](=O)[O-])o3)s2)CC1	1.95	10.7 µM	Active	Active	Active	Activity [10]: 8.7%
O=C(c1ccccc1)N1CCN(c2nnc(-c3ccc([N+](=O)[O-])o3)s2)CC1	2.17	11.7 µM	Active	Active	Active	Activity [11]: 7.1%
O=C(c1cccs1)N1CCN(c2nnc(-c3ccc([N+](=O)[O-])o3)s2)CC1	0.78	19.2 µM	–	–	–	Activity [12]: 2.4%
MEGLUMINE ANTIMONATE	–	–	–	–	–	Activity [13]: 40.4%
O=C(c1ccc(Cl)cc1)N1CCN(c2nnc(-c3ccc([N+](=O)[O-])s3)s2)CC1	2.29	24.1 µM	–	–	–	Activity [14]: 7.2%
O=C(c1ccccc1Cl)N1CCN(c2nnc(-c3ccc([N+](=O)[O-])s3)s2)CC1	2.29	34.4 µM	–	–	–	Activity [15]: 6.1%
O=C(c1ccccc1)N1CCN(c2nnc(-c3ccc([N+](=O)[O-])s3)s2)CC1	2.52	25 µM	–	–	–	Activity [16]: 8.9%
O=C(c1ccc(Cl)s1)N1CCN(c2nnc(-c3ccc([N+](=O)[O-])s3)s2)CC1	2.27	23.8 µM	–	–	–	Activity [17]: 9.8%
O=C(c1ccc(Cl)cc1)N1CCN(c2nnc(-c3ccc([N+](=O)[O-])o3)s2)CC1	1.95	26.2 µM	–	–	–	Activity [18]: 9.7%
O=C(c1ccc(Cl)s1)N1CCN(c2nnc(-c3ccc([N+](=O)[O-])o3)s2)CC1	1.92	11.8 µM	Active	Active	Active	Activity [19]: 7.6%
O=C(c1cccs1)N1CCN(c2nnc(-c3ccc([N+](=O)[O-])s3)s2)CC1	1.13	28.3 µM	–	–	–	Activity [20]: 8.7%
